# Results from different studies.
# Each line is one published result; the experiments were not run side by side.
# Target: Tyrosine-protein kinase CSK (CSK, Homo sapiens, UniProt P41240)
Compound,read-out,mode,technique,tested at,quantity,value
Cn1cc(-c2cccc(N3CCc4c(sc5c4CC(C)(C)C5)C3=O)c2CO)cc(Nc2ccncn2)c1=O,enzyme activity,inhibitor,,1 µM,inhibition,4%
O=C(NCc1ncc(C(F)(F)F)cc1Cl)c1ccc2c(c1)C1(CCS(=O)(=O)CC1)[C@@H](C1CC1)N2S(=O)(=O)c1ccc(F)cc1,cell-free assay,,competition with immobilised ligand,1 µM,remaining binding,96%
CC(C)(C)c1cc(C=C(C#N)C#N)cc(Br)c1O,enzyme activity,inhibitor,,0.5 µM,remaining activity,106%
Nc1ncc(-c2nc(N3CCOCC3)nc(N3CCOCC3)n2)c(C(F)F)n1,binding,,competition with immobilised ligand,10 µM,remaining binding,73%
N#CC1(c2ccccn2)CCN(Cc2cc(C(=O)O)c(=O)n3ccccc23)CC1,cell-free assay,,competition with immobilised ligand,1 µM,remaining binding,100%
O=c1[nH]c2ccccc2n1C1CCN(Cc2ccc(-c3[nH]c4cc5ncnc5cc4nc3-c3ccccc3)cc2)CC1,enzyme activity,,,0.5 µM,remaining activity,101%
Cc1nn(C)cc1-c1nc2c(N3CCN(Cc4ccc(Cl)cc4)CC3)c(Cl)cnc2[nH]1,binding,,competition with immobilised ligand,1 µM,remaining binding,100%
COc1ncccc1-c1cnn2ccc(N3CCN(C(=O)OC(C)C)CC3)nc12,binding,,competition with immobilised ligand,1 µM,remaining binding,100%
Cn1cc(-c2cc(F)cc(N3CCn4c(cc5c4CCCC5)C3=O)c2CO)cc(Nc2ccc(N3CCN(C4COC4)CC3)cn2)c1=O,enzyme activity,inhibitor,,0.1 µM,inhibition,12%
